This is an account of results in ChEMBL document CHEMBL2203165, “Glycolysis inhibitor screening identifies the bis-geranylacylphloroglucinol protonophore moronone from Moronobea coccinea” (2012).

Each structure is given as a SMILES string. Active and inactive are the calls of the source. No cut-off for these calls is given here.

Assay [1] deals with MDA-MB-231. As to the kind of experiment: Effect on lactate production in human MDA-MB-231 cells at 0.1 uM measured per ug of cellular protein after 48 hrs by enzyme based assay (reference value: 40.5 +/- 6 nmol/ug of cellular protein). The assay is classed as functional.
Assay [2] has as its system MDA-MB-231. Briefly: Effect on lactate production in human MDA-MB-231 cells at 0.1 uM measured per ug of cellular protein after 24 hrs by enzyme based assay (reference value: 23.6 +/- 2 nmol/ug of cellular protein). In kind it is functional.
Assay [3] concerns MDA-MB-231. Briefly: Increase in cellular glucose consumption in human MDA-MB-231 cells at 0.1 uM measured per ug of cellular protein after 24 hrs by enzyme based assay (reference value: 17.2 +/- 2 nmol/ug of cellular protein). The assay is classed as functional.
The test system of assay [4] is MDA-MB-231. As to the kind of experiment: Inhibition of cell viability of human MDA-MB-231 cells at 0.1 uM after 48 hrs by sulforhodamine B method. To be noted: MDA-MB-231, 48 h. In kind it is functional. A digest of the protocol:
(§1)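 MDA-MB-231 cells are plated at 3×10^4 per well in RPMI 1640 with 10% FBS. After 24 h, compound diluted in serum-free medium is added, with DMSO below 0.5%. Cells are incubated 48 h at 37 °C and viability is read by sulforhodamine B as % inhibition of untreated control. Concentration-response runs are in half-log steps.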
For orientation: The SRB assay estimates cell density from bound dye.

The subject of assay [5] is MDA-MB-231. As to the kind of experiment: Increase in cellular glucose consumption in human MDA-MB-231 cells at 0.1 uM measured per ug of cellular protein after 48 hrs by enzyme based assay (reference value: 43 +/- 8.4 nmol/ug of cellular protein). In kind it is functional.
Assay [6] has as its system T47D. Briefly: Increase in cellular respiration in human T47D cells assessed as increase in oxygen consumption at 0.1 to 1 uM after 48 hrs. The assay is classed as functional, cell-based. A digest of the protocol:
(§2)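 Oxygen consumption of intact MDA-MB-231 or T47D cells measured with a Clark-type electrode, no FBS present; compound tested at 0.1, 0.3, 1 and 3 μM; rate normalized to untreated control. Average + standard deviation from three independent experiments (n = 3).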

Assay [7] concerns MDA-MB-231. As to the kind of experiment: Increase in cellular glucose consumption in human MDA-MB-231 cells at 3 uM measured per ug of cellular protein after 24 hrs by enzyme based assay (reference value: 17.2 +/- 2 nmol/ug of cellular protein). The assay is classed as functional.
Assay [8] deals with MDA-MB-231. As to the kind of experiment: Effect on lactate production in human MDA-MB-231 cells at 10 uM measured per ug of cellular protein after 24 hrs by enzyme based assay (reference value: 23.6 +/- 2 nmol/ug of cellular protein). In kind it is functional.
Assay [9] deals with MDA-MB-231. Briefly: Effect on lactate production in human MDA-MB-231 cells at 10 uM measured per ug of cellular protein after 48 hrs by enzyme based assay (reference value: 40.5 +/- 6 nmol/ug of cellular protein). The assay is classed as functional.
The subject of assay [10] is MDA-MB-231. As to the kind of experiment: Effect on lactate production in human MDA-MB-231 cells at 3 uM measured per ug of cellular protein after 48 hrs by enzyme based assay (reference value: 40.5 +/- 6 nmol/ug of cellular protein). In kind it is functional.
The subject of assay [11] is MDA-MB-231. As to the kind of experiment: Decrease in mitochondrial membrane potential in human MDA-MB-231 cells assessed as decline in respiration rate at 1 uM after 48 hrs. The assay is classed as functional, cell-based. A digest of the protocol:
as §2

Assay [12] deals with MDA-MB-231. Briefly: Increase in cellular glucose consumption in human MDA-MB-231 cells at 3 uM measured per ug of cellular protein after 48 hrs by enzyme based assay (reference value: 43 +/- 8.4 nmol/ug of cellular protein). The assay is classed as functional.
Assay [13] concerns MDA-MB-231. As to the kind of experiment: Stimulation of oligomycin-induced state 4 respiration in human MDA-MB-231 cells at 1 uM. In kind it is functional, cell-based. The essentials: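 Oligomycin (1 μM) added to MDA-MB-231 cells in a Clark-type electrode chamber to initiate state 4 respiration. Compound (1 μM) then added and oxygen consumption followed. Rate normalized to untreated control.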

Assay [14] has as its system T47D. As to the kind of experiment: Decrease in mitochondrial membrane potential in human T47D cells assessed as decline in respiration rate at 1 uM after 48 hrs. The assay is classed as functional, cell-based. A digest of the protocol: as §2
The subject of assay [15] is MDA-MB-231. Briefly: Decrease in mitochondrial membrane potential in human MDA-MB-231 cells assessed as decline in respiration rate at 3 uM after 48 hrs. The assay is classed as functional, cell-based. A digest of the protocol:
as §2

Assay [16] relates to MDA-MB-231. As to the kind of experiment: Increase in cellular glucose consumption in human MDA-MB-231 cells at 10 uM measured per ug of cellular protein after 24 hrs by enzyme based assay (reference value: 17.2 +/- 2 nmol/ug of cellular protein). In kind it is functional.
Assay [17] concerns MDA-MB-231. Briefly: Cytotoxicity against human MDA-MB-231 cells assessed as inhibition of cell proliferation/viability at 30 uM in presence of 0.1 uM rotenone mitochondrial electron transport inhibitor. The assay is classed as functional. A digest of the protocol: (§3)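 MDA-MB-231 cells in RPMI 1640 with 10% FBS, plated 3×10^4/well; after 24 h, compound diluted in serum-free medium added with or without rotenone (0.1 μM final), DMSO <0.5%. 48 h at 37 °C; viability by sulforhodamine B; % inhibition of untreated control; two independent experiments each in triplicate (n = 6).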

Assay [18] deals with MDA-MB-231. Briefly: Effect on lactate production in human MDA-MB-231 cells at 1 uM measured per ug of cellular protein after 48 hrs by enzyme based assay (reference value: 40.5 +/- 6 nmol/ug of cellular protein). The assay is classed as functional.
The test system of assay [19] is MDA-MB-231. Briefly: Increase in cellular glucose consumption in human MDA-MB-231 cells at 10 uM measured per ug of cellular protein after 48 hrs by enzyme based assay (reference value: 43 +/- 8.4 nmol/ug of cellular protein). The assay is classed as functional.
In assay [20] the test system is MDA-MB-231. As to the kind of experiment: Increase in cellular glucose consumption in human MDA-MB-231 cells at 1 uM measured per ug of cellular protein after 48 hrs by enzyme based assay (reference value: 43 +/- 8.4 nmol/ug of cellular protein). In kind it is functional.
Assay [21] deals with MDA-MB-231. As to the kind of experiment: Increase in cellular respiration in human MDA-MB-231 cells assessed as increase in oxygen consumption at 0.1 to 1 uM after 48 hrs. The assay is classed as functional, cell-based. A digest of the protocol:
as §2

Assay [22] deals with MDA-MB-231. As to the kind of experiment: Increase in cellular glucose consumption in human MDA-MB-231 cells at 1 uM measured per ug of cellular protein after 24 hrs by enzyme based assay (reference value: 17.2 +/- 2 nmol/ug of cellular protein). The assay is classed as functional.
Assay [23] has as its system T47D. Briefly: Decrease in mitochondrial membrane potential in human T47D cells assessed as decline in respiration rate at 3 uM after 48 hrs. The assay is classed as functional, cell-based. The essentials:
as §2

Assay [24] concerns MDA-MB-231. Briefly: Effect on lactate production in human MDA-MB-231 cells at 3 uM measured per ug of cellular protein after 24 hrs by enzyme based assay (reference value: 23.6 +/- 2 nmol/ug of cellular protein). In kind it is functional.
Assay [25] deals with MDA-MB-231. As to the kind of experiment: Cytotoxicity against human MDA-MB-231 cells assessed as inhibition of cell proliferation/viability at 0.1 to 10 uM in presence of 0.1 uM rotenone mitochondrial electron transport inhibitor. In kind it is functional, cell-based. A digest of the protocol:
as §3

Assay [26] concerns MDA-MB-231. Briefly: Effect on lactate production in human MDA-MB-231 cells at 1 uM measured per ug of cellular protein after 24 hrs by enzyme based assay (reference value: 23.6 +/- 2 nmol/ug of cellular protein). In kind it is functional.
Assay [27] has as its system MDA-MB-231. As to the kind of experiment: Increase in cellular glucose consumption in human MDA-MB-231 cells at […] measured per ug of cellular protein after 48 hrs by enzyme based assay (reference value: 43 +/- 8.4 nmol/ug of cellular protein). The assay is classed as functional.
Assay [28] deals with MDA-MB-231. As to the kind of experiment: Effect on lactate production in human MDA-MB-231 cells at […] measured per ug of cellular protein after 48 hrs by enzyme based assay (reference value: 40.5 +/- 6 nmol/ug of cellular protein). In kind it is functional.
In assay [29] the test system is MDA-MB-231. Briefly: Inhibition of cell viability of human MDA-MB-231 cells at 1 mM after 48 hrs by sulforhodamine B method. In kind it is functional. To be noted: MDA-MB-231, 48 h. The essentials:
as §1

For assay [30], the system named is MDA-MB-231. Briefly: Inhibition of cell viability of human MDA-MB-231 cells at 3 mM after 48 hrs by sulforhodamine B method in presence of 1 uM F1F0-ATPase inhibitor oligomycin. The assay is classed as functional, cell-based.
Assay [31] deals with MDA-MB-231. Briefly: Effect on lactate production in human MDA-MB-231 cells at […] measured per ug of cellular protein after 24 hrs by enzyme based assay (reference value: 23.6 +/- 2 nmol/ug of cellular protein). In kind it is functional.
The test system of assay [32] is MDA-MB-231. Briefly: Inhibition of cell viability of human MDA-MB-231 cells at 3 mM after 48 hrs by sulforhodamine B method in presence of 1 uM mitochondrial ETC complex III inhibitor antimycin A. The assay is classed as functional, cell-based.
The subject of assay [33] is MDA-MB-231. Briefly: Inhibition of cell viability of human MDA-MB-231 cells at 30 mM after 48 hrs by sulforhodamine B method. In kind it is functional, cell-based. The essentials:
as §1

Assay [34] deals with MDA-MB-231. As to the kind of experiment: Inhibition of cell viability of human MDA-MB-231 cells at 3 mM after 48 hrs by sulforhodamine B method. The assay is classed as functional. Particulars: MDA-MB-231, 48 h. A digest of the protocol: as §1
Assay [35] relates to MDA-MB-231. As to the kind of experiment: Increase in cellular glucose consumption in human MDA-MB-231 cells at […] measured per ug of cellular protein after 24 hrs by enzyme based assay (reference value: 17.2 +/- 2 nmol/ug of cellular protein). The assay is classed as functional.
Assay [36] relates to MDA-MB-231. As to the kind of experiment: Inhibition of cell viability of human MDA-MB-231 cells at 10 mM after 48 hrs by sulforhodamine B method. The assay is classed as functional, cell-based. A digest of the protocol: as §1

The term inhibition denotes the percentage by which the read-out fell short of the control.

With `C=C(C)[C@H]1Cc2c(ccc3c2O[C@@H]2COc4cc(OC)c(OC)cc4[C@@H]2C3=O)O1` [ROTENONE], the Activity is recorded as 190.4 nmol in assay [1], 75.7 nmol in assay [2], 37.5 nmol in assay [3] and 177.6 nmol in assay [5]. In assay [4], this compound had an inhibition at 0.1 µM of 7%.

For the compound `CC(C)=CCC/C(C)=C/CC1(C/C=C(\C)CCC=C(C)C)C(O)=CC(=O)C(C(=O)c2ccccc2)=C1O` (stereo unspecified) [MORONONE], the result in assay [6], in assay [11], in [13], in assay [14], in assay [15] and in assay [21] was Active. For the same compound, the outcome in [23] and in assay [25] was Active. Further, the Activity in [7] came to 25.9 nmol; in assay [8], 59.5 nmol; in assay [9], 168.5 nmol; in assay [10], 67.3 nmol; in assay [12] it was 73.4 nmol; in assay [16], 45.8 nmol. Further, the Activity in assay [18] is 49.3 nmol; in assay [19], 168.4 nmol; in [20], 44.7 nmol; in assay [22], 26.7 nmol; in [24], 25.4 nmol; in assay [26], 21.9 nmol. The “inhibition (INH)” value in [17] is 68%.

For `OC[C@H]1O[C@@H](O)C[C@@H](O)[C@@H]1O`, the Activity is 50.2 nmol in assay [27], 52.8 nmol in assay [28], 26.3 nmol in assay [31] and 22.5 nmol in [35]. In assay [29], this compound registered an inhibition at 1000 µM of 4%. Further, the inhibition result in assay [30], in assay [32], in assay [33] and in [36] was “Active” throughout. Further, the inhibition at 3000 µM in assay [34] stood at 8%.
